As a reminder, the EC50 is the midpoint of the concentration-response curve. Low readings indicate higher potency in that assay, high ones lower potency in that assay.

Calls of active or inactive are those of the source. No cut-off for these calls is given here.

The source of these data is ChEMBL document CHEMBL1146083, “Novel potent and efficacious nonpeptidic urotensin II receptor agonists” (J Med Chem, 2006).

One assay has as its target T1, Urotensin-2 receptor (Homo sapiens, UniProt Q9UKP6).
T1 sequence (Q9UKP6 whole entry): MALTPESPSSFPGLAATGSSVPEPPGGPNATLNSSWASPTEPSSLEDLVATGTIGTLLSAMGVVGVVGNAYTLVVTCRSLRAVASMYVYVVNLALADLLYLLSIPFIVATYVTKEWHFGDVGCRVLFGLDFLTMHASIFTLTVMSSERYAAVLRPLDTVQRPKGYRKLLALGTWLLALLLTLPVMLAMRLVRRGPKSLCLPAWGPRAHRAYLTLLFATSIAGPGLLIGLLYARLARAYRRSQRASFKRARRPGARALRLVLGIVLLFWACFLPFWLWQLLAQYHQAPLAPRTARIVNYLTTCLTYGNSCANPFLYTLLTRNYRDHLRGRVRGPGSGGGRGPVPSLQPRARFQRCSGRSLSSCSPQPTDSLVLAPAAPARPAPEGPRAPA
The assay is described as follows: (§1) Activity against human urotensin-2 receptor expressed in NIH3T3 cells. In kind it is cell-based. A digest of the protocol: (§2)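 R-SAT functional agonist assay. NIH-3T3 cells grown to 80% confluence in DMEM with 10% bovine calf serum, then transfected for 18 h with human UII receptor plus β-galactosidase marker. Cells frozen, thawed and plated in DMEM with 0.4% calf serum and 30% UltraCulture onto compound. Five-day incubation in 5% CO2, then reporter read at 420 nm. Eight doses in triplicate; pEC50 averaged over 2-6 determinations; efficacy normalized to UII as 100%.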

The target of assay [1] is T2, Urotensin-2 receptor (Homo sapiens) (UniProt Q9UKP6).
T2 sequence (whole entry): T1 sequence (Q9UKP6 whole entry)
Described as §1. In kind it is cell-based. A digest of the protocol: as §2

On to `CN(C)CCC(NC(=O)Nc1ccc(Oc2ccccc2)cc1)c1ccc(Cl)cc1` (configuration not stated), for which a half-maximal effect on Urotensin-2 receptor (EC50) was put at 110 nM. In addition, in assay [1], the Efficacy was 108%.

For `CN(C)CCC(OC(=O)c1cccc2ccccc12)c1ccc(Cl)cc1` (configuration not stated), the Efficacy in assay [1] turned out to be 95%.

Regarding `Cc1c(Cl)cccc1C(=O)OC(CCN(C)C)c1ccc(Cl)cc1` (configuration not stated), the Efficacy in assay [1] was determined as 118%.

In assay [1], `Cc1ccccc1NC(=O)OC(CCN(C)C)c1ccc(Cl)cc1` (configuration not stated) returned an Efficacy of 176%.

As for `COc1cccc(NC(=O)OC(CCN(C)C)c2ccc(Cl)cc2)c1` (configuration not stated), in assay [1], the Efficacy was 136%.

`Cc1cc2c(cc1C)C(=O)OC(CCN(C)C)(c1ccc(Cl)cc1)C2` (configuration not stated) showed an EC50 at Urotensin-2 receptor of 135 nM. In assay [1], the Efficacy turned out to be 146%.

For `CN(C)CCC(OC(=O)Nc1ccc(C(F)(F)F)cc1)c1ccc(Cl)cc1` (configuration not stated), a half-maximal effect on Urotensin-2 receptor (EC50) was put at 251 nM. For the same molecule, the Efficacy in assay [1] turned out to be 94%.

`CN(C)CCC(NC(=O)Cc1ccccc1)c1ccc(Cl)cc1` (configuration not stated) gave an Efficacy in assay [1] of 155%.

Consider `Cc1ccc(C(=O)NC(CCN(C)C)c2ccc(Cl)cc2)c(C)c1` (configuration not stated), for which the Efficacy in assay [1] amounted to 147%.

Molecule `COc1ccc(NC(=O)NC(CCN(C)C)c2ccc(Cl)cc2)cc1` (configuration not stated) gave an EC50 at Urotensin-2 receptor of 2000 nM. Further, in assay [1], the Efficacy was 195%.

In the case of `CN(C)CCC(NC(=O)c1ccc(C(F)(F)F)cc1)c1ccc(Cl)cc1` (configuration not stated), it took 77.6 nM to reach a half-maximal effect at Urotensin-2 receptor (EC50). The Efficacy in assay [1] amounted to 115%.

In the case of `COc1ccc(NC(=O)OC(CCN(C)C)c2ccc(Cl)cc2)cc1` (configuration not stated), the EC50 at Urotensin-2 receptor is 1660 nM. The molecule also gave an Efficacy in assay [1] of 170%.

On to `Cc1cc(Br)ccc1C(=O)OC(CCN(C)C)c1ccc(Cl)cc1` (configuration not stated), for which the Efficacy in assay [1] was 95%.

`CN(C)CCC(OC(=O)c1cn(C)c2ccccc12)c1ccc(Cl)cc1` (configuration not stated) gave an EC50 on Urotensin-2 receptor of 1510 nM. In assay [1], this molecule registered an Efficacy of 104%.

On Urotensin-2 receptor, `CN(C)CCC(NC(=O)Nc1ccc2ccccc2c1)c1ccc(Cl)cc1` (configuration not stated) had an EC50 of 288 nM. In assay [1], this molecule came in with an Efficacy of 106%.

`CN(C)CCC(NC(=O)Nc1ccc(C(C)(C)C)cc1)c1ccc(Cl)cc1` (configuration not stated) showed an EC50 on Urotensin-2 receptor of 275 nM. The same molecule returned an Efficacy in assay [1] of 103%.

As for `COc1ccc(C(=O)NC(CCN(C)C)c2ccc(Cl)cc2)cc1` (configuration not stated), the Efficacy in assay [1] worked out at 162%.

With `CO[C@@H](C(=O)N[C@@H](CCN(C)C)c1ccc(Cl)cc1)c1ccccc1`, the EC50 at Urotensin-2 receptor was 871 nM. The molecule further registered an Efficacy in assay [1] of 165%.

The molecule `CN(C)CCC(NC(=O)c1ccc(-c2ccccc2)cc1)c1ccc(Cl)cc1` (configuration not stated) returned an Efficacy in assay [1] of 116%.

`Cc1cccc(Cl)c1C(=O)NC(CCN(C)C)c1ccc(Cl)cc1` (configuration not stated) registered an Efficacy in assay [1] of 105%.

In assay [1], `Cc1ccccc1C(=O)OC(CCN(C)C)c1ccc(Cl)cc1` (configuration not stated) came in with an Efficacy of 126%.

As for `CN(C)CC[C@H](NC(=O)c1ccc(-c2ccccc2)cc1)c1ccc(Cl)cc1`, on Urotensin-2 receptor, the EC50 was 32.4 nM. Moreover, in assay [1], the Efficacy amounted to 116%.

Turning to `Cc1ccc(C(=O)OC(CCN(C)C)c2ccc(Cl)cc2)cc1` (configuration not stated), in assay [1], the Efficacy was determined as 56%.

The molecule `CN(C)CCC(OC(=O)c1ccc(C(F)(F)F)cc1)c1ccc(Cl)cc1` (configuration not stated) showed an EC50 on Urotensin-2 receptor of 1740 nM. This molecule came in with an Efficacy in assay [1] of 47%.

At Urotensin-2 receptor, `CN(C)CCC(OC(=O)Nc1ccc(Oc2ccccc2)cc1)c1ccc(Cl)cc1` (configuration not stated) gave an EC50 of 191 nM. The same molecule registered an Efficacy in assay [1] of 107%.

With `Cc1c(Cl)cccc1C(=O)NC(CCN(C)C)c1ccc(Cl)cc1` (configuration not stated), in assay [1], the Efficacy stood at 142%.

With `CN(C)CCC(NS(=O)(=O)c1ccc(-c2ccccc2)cc1)c1ccc(Cl)cc1` (configuration not stated), the “Log EC50” value in assay [1] was “inactive”.

The molecule `CN(C)CCC(NC(=O)Nc1ccc(-c2ccccc2)cc1)c1ccc(Cl)cc1` (configuration not stated) had an EC50 on Urotensin-2 receptor of 145 nM. The molecule also had an Efficacy in assay [1] of 91%.

Turning to `Cc1cccc(C(=O)NC(CCN(C)C)c2ccc(Cl)cc2)c1C` (configuration not stated), the Efficacy in assay [1] was 159%.

Regarding `Cc1ccccc1NC(=O)NC(CCN(C)C)c1ccc(Cl)cc1` (configuration not stated), the Efficacy in assay [1] stood at 175%.

`Cc1cc(C)c(C(=O)NC(CCN(C)C)c2ccc(Cl)cc2)cc1C` (configuration not stated) registered an Efficacy in assay [1] of 159%.

`CN(C)CCC(NC(=O)c1ccc(Oc2ccccc2)cc1)c1ccc(Cl)cc1` (configuration not stated) came in with an Efficacy in assay [1] of 89%.

`CN(C)CCC(OC(=O)c1cc2ccccc2n1C)c1ccc(Cl)cc1` (configuration not stated): the half-maximal effective concentration (EC50) on Urotensin-2 receptor was 1380 nM. Also, in assay [1], the Efficacy stood at 73%.

`Cc1cc(C)c(C(=O)OC(CCN(C)C)c2ccc(Cl)cc2)cc1C` (configuration not stated) had an Efficacy in assay [1] of 60%.

The molecule `Cc1ccc(S(=O)(=O)NC(CCN(C)C)c2ccc(Cl)cc2)cc1` (configuration not stated) registered an Efficacy in assay [1] of 74%.

`Cc1ccsc1C(=O)OC(CCN(C)C)c1ccc(Cl)cc1` (configuration not stated): the Efficacy in assay [1] worked out at 119%.

In the case of `Cc1cccc(C(=O)OC(CCN(C)C)c2ccc(Cl)cc2)c1C` (configuration not stated), it took 1150 nM to reach a half-maximal effect on Urotensin-2 receptor (EC50). For the same molecule, the Efficacy in assay [1] was determined as 91%.

In the case of `CN(C)CCC(OC(=O)NCc1ccccc1)c1ccc(Cl)cc1` (configuration not stated), in assay [1], the Efficacy was determined as 180%.

`CN(C)CCC(NC(=O)NCc1ccccc1)c1ccc(Cl)cc1` (configuration not stated): on Urotensin-2 receptor, the midpoint of the response, the EC50, lay at 2000 nM. In assay [1], this molecule gave an Efficacy of 179%.

Take `COc1ccccc1COC(CCN(C)C)c1ccc(Cl)cc1` (configuration not stated): the “Log EC50” value in assay [1] was “inactive”.

Take `COc1cccc(C(=O)NC(CCN(C)C)c2ccc(Cl)cc2)c1C` (configuration not stated): the Efficacy in assay [1] was found to be 179%.

`CN(C)CCC(OC(=O)Nc1ccc2ccccc2c1)c1ccc(Cl)cc1` (configuration not stated) had an EC50 on Urotensin-2 receptor of 525 nM. This molecule yielded an Efficacy in assay [1] of 89%.

As to `COc1cccc(C(=O)OC(CCN(C)C)c2ccc(Cl)cc2)c1C` (configuration not stated), the EC50 at Urotensin-2 receptor was 1950 nM. The Efficacy in assay [1] stood at 88%.

As for `CN(C)CCC(OC(=O)c1ccc(-c2ccccc2)cc1)c1ccc(Cl)cc1` (configuration not stated), the Efficacy in assay [1] was 53%.

As for `Cc1ccc(C)c(C(=O)NC(CCN(C)C)c2ccc(Cl)cc2)c1` (configuration not stated), in assay [1], the Efficacy came to 164%.

In turn, `CN(C)CCC(NC(=O)c1ccc2c(c1)OCO2)c1ccc(Cl)cc1` (configuration not stated) came in with an Efficacy in assay [1] of 154%.

`CCc1ccccc1C(=O)N[C@@H](CCN(C)C)c1ccc(Cl)cc1`: on Urotensin-2 receptor, it took 1020 nM to reach a half-maximal effect (EC50). The Efficacy in assay [1] was determined as 140%.

As to `CN(C)CCC(NS(=O)(=O)c1ccc2ccccc2c1)c1ccc(Cl)cc1` (configuration not stated), the “Log EC50” value in assay [1] was “inactive”.

As for `CN(C)CCC(OC(=O)c1ccc2ccccc2c1)c1ccc(Cl)cc1` (configuration not stated), the Efficacy in assay [1] was 49%.

On Urotensin-2 receptor, `CN(C)CCC(OC(=O)Nc1ccc(-c2ccccc2)cc1)c1ccc(Cl)cc1` (configuration not stated) showed an EC50 of 269 nM. In assay [1], the Efficacy stood at 58%.

`CN(C)CCC(OC(=O)Nc1ccc(C(C)(C)C)cc1)c1ccc(Cl)cc1` (configuration not stated) gave an EC50 on Urotensin-2 receptor of 1820 nM. The Efficacy in assay [1] amounted to 105%.

In the case of `CCc1ccccc1C(=O)OC(CCN(C)C)c1ccc(Cl)cc1` (configuration not stated), the Efficacy in assay [1] came out at 128%.

On to `COc1cccc(NC(=O)NC(CCN(C)C)c2ccc(Cl)cc2)c1` (configuration not stated), for which, in assay [1], the Efficacy came to 146%.

`CO[C@@H](C(=O)N[C@H](CCN(C)C)c1ccc(Cl)cc1)c1ccccc1`: the EC50 on Urotensin-2 receptor is 5010 nM. Besides, the Efficacy in assay [1] worked out at 112%.

Molecule `CN(C)CC[C@@H](NC(=O)c1ccc(-c2ccccc2)cc1)c1ccc(Cl)cc1` showed an EC50 at Urotensin-2 receptor of 1450 nM. In assay [1], this molecule returned an Efficacy of 96%.

Turning to `Cc1ccc(COC(CCN(C)C)c2ccc(Cl)cc2)cc1` (configuration not stated), the “Log EC50” value in assay [1] was “inactive”.

In turn, `Cc1ccc(C)c(C(=O)OC(CCN(C)C)c2ccc(Cl)cc2)c1` (configuration not stated) gave an Efficacy in assay [1] of 86%.

In turn, `COc1ccc(C(=O)OC(CCN(C)C)c2ccc(Cl)cc2)cc1` (configuration not stated) had an EC50 at Urotensin-2 receptor of 2190 nM. In addition, in assay [1], the Efficacy turned out to be 84%.

In turn, `Cc1ccccc1C(=O)NC(CCN(C)C)c1ccc(Cl)cc1` (configuration not stated) came in with an Efficacy in assay [1] of 175%.

Turning to `CN(C)CCC(NC(=O)c1ccc(N(C)C)cc1)c1ccc(Cl)cc1` (configuration not stated), the Efficacy in assay [1] came out at 150%.

On Urotensin-2 receptor, `CN(C)CCC1(c2ccc(Cl)cc2)Cc2ccccc2C(=O)O1` (configuration not stated) had an EC50 of 1120 nM. Further, in assay [1], the Efficacy came to 133%.

`CN(C)CCC(NC(=O)Nc1ccc(C(F)(F)F)cc1)c1ccc(Cl)cc1` (configuration not stated): on Urotensin-2 receptor, it took 117 nM to reach a half-maximal effect (EC50). The molecule also yielded an Efficacy in assay [1] of 105%.

Consider `CN(C)CCC(NC(=O)c1ccccc1)c1ccc(Cl)cc1` (configuration not stated), for which the Efficacy in assay [1] was 158%.

Turning to `CN(C)CC[C@H](NC(=O)c1ccc2ccccc2c1)c1ccc(Cl)cc1`, the response on Urotensin-2 receptor was half-maximal at 407 nM (EC50). The molecule further yielded an Efficacy in assay [1] of 109%.
